Common to all, as to assay type: cell-based, human
The test system of experiment [1] is KB head and neck cancer cells. The experiment in a line: MTT cell growth inhibition assay, KB. The note with it: read-out: IC50 values, KB. Put shortly:
(§1)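 MTT assay: cells seeded at 1 × 10^5/well and allowed to adhere 24 h (37°C, 5% CO2). Compound was diluted from DMSO:water (1:3) stock into incomplete medium; finals 300–0.07 μM for 24 h. After a PBS rinse, cells got MTT (5 mg/ml) for 3 h; formazan dissolved in DMSO; A540 read. % viability = OD sample/OD control ×100. IC50 from dose-response curve fitting. Three independent duplicate sets; untreated and cisplatin controls.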

Experiment [2] concerns SNU80 thyroid cancer cells. The experiment in a line: MTT cell growth inhibition assay, SNU80. The note with it: read-out: IC50 values, SNU80. Put shortly:
as §1

For a further experiment, the system named is T98G brain cancer cells. The experiment in a line: MTT cell growth inhibition assay, T98G. The settings on record: read-out: IC50 values, T98G. Put shortly: as §1
The subject of the next experiment is T98G cells. The experiment in a line: Cellular uptake by fluorescence detection. The settings on record: 1–4 μM. Put shortly:
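T98G cells in 96-well plates were allowed to adhere for 12 h, then exposed to 1–4 μM at 37°C in complete medium. After a PBS wash and medium replacement, cell-associated fluorescence was read on a plate reader (ex 330, em 485 nm). Free ligand served as the positive control. Microscopy: cells on glass slides, 2 μM overnight, ex 340–380 / barrier 435–485 filters.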

In experiment [3] the test system is HEK293 non-cancerous cells. The experiment in a line: MTT cell growth inhibition assay, HEK293. The settings on record: read-out: IC50 values, HEK293. Put shortly:
as §1

The structures appear in SMILES notation. Read-outs that look alike come from different tables or passages of the source.

On to `O=C(Nc1ccc(C#Cc2ccncc2)cc1)c1cccc(C(=O)Nc2ccc(C#Cc3ccncc3)cc2)n1` [Complex 1, N,N′-bis(4-(pyridin-4-ylethynyl)phenyl)pyridine-2,6-dicarboxamide], for which the IC50 (usually the midpoint of a concentration-inhibition curve) in experiment [1] (Homo sapiens, 24 h) amounted to 125 µM; in experiment [2] (Homo sapiens, 24 h) it was 107 µM; with T98G brain cancer cells (Homo sapiens, T98G, 24 h), 144 µM; in experiment [3] (Homo sapiens, HEK293, 24 h), 157 µM. Also, the “cellular uptake: fluorescence detected in cells” value in the experiment on T98G cells was “very weak fluorescence”.
As to `N.N.[Cl][Pt][Cl]` [cisplatin, reference compound], the IC50 in experiment [1] (KB head and neck cancer cells, MTT, 24 h treatment) is 72.6 µM; in experiment [2] (SNU80 thyroid cancer cells, MTT, 24 h treatment), 49.3 µM; in the experiment on T98G brain cancer cells (T98G brain cancer cells, MTT, 24 h treatment) it was 69.6 µM; in experiment [3] (HEK293 non-cancerous cells, MTT, 24 h treatment), 17.3 µM.

Source of the values: article PMC5796531 (Chemistry (Weinheim an der Bergstrasse, Germany), 2014).
